Screening results deposited in PubChem BioAssay by Broad Institute.
In the library only some 2.1% were active in any assay of this set; here they are far more common.
EWS-Fli inh – EWS/Fli-driven NR0B1 reporter inhibitors, primary screen, A673 cells, NR0B1 luciferase, luminescence, MLPCN library | actives 0.67% (n = 350,000) | inhibition, % at 12.6 µM | viability-normalised;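 active means mean inhibition of at least 50% after viability correction, with every replicate also passing that limit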;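 further: firefly luciferase signal divided by Alamar Blue viability fluorescence both relative to DMSO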
XiGFP reactiv – activators of inactive X chromosome reactivation, primary screen, imaging, XiGFP fibroblasts, GFP high-content imaging, set 2 | XiGFP mouse fibroblasts, % GFP-positive cells imaging, 3 d; cells co-treated with 5-aza-dC sensitizer; scaled so ellipticine positive control = 100% | activation, % at 7.58 µM | actives 0.055% (n = 360,000) | AID 743238, 2013;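 active means mean normalized replicate activation at least 10% and every replicate at or above 10%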;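 further: 0% = median of on-plate neutral control wells and 100% = ellipticine 6 µM median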
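assay system = SV40-immortalized XiGFP fibroblast cells, line 68-5-11 | buffer or medium = DMEM plus 5-aza-dC sensitizer | doses = single-point pinned compound dosing | times = 3-day compound exposure, then 15 min fixation at room temperature | benchmarks = positive control ellipticine, 6 µM final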
MLL AF4-AF9 inh – inhibitors of AF4 peptide binding to AF9, primary screen, biochemical, AlphaScreen, biotin-AF4 peptide, FLAG-AF9, single point. inhibition, % at 10 µM. Protein AF-9 (Homo sapiens), P42568. actives 0.47% (n = 350,000);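 active means every replicate reaching a set inhibition limit, whatever the replicate mean, cut at about 25% in these data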;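 further: 0% = plate neutral control median and 100% = total signal loss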
Target sequence (P42568 whole entry, looked up): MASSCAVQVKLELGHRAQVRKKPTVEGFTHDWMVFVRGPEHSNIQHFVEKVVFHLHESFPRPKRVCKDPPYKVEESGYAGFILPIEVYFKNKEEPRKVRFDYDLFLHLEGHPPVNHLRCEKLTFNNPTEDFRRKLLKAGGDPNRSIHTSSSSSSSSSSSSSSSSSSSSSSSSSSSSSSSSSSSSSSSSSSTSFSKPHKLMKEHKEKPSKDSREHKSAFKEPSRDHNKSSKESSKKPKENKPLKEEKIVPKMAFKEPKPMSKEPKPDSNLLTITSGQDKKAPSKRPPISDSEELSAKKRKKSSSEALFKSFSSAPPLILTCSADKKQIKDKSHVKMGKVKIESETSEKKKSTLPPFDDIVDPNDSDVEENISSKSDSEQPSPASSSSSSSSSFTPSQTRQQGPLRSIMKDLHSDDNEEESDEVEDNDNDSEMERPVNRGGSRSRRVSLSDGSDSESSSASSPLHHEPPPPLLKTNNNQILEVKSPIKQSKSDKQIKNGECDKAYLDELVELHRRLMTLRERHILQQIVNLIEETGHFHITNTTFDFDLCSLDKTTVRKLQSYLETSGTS
PAX8 reporter – inhibitors of PAX8-driven TPO luciferase reporter, primary screen, RMG-I cells, single concentration. inhibition, % at 12.6 µM. actives 1.2% (n = 360,000). AID 652154, 2013. SteadyGlo, 24 h;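 active means mean replicate inhibition at least 60% with every replicate also reaching 60%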;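 further: luciferase light reporting Pax8 driven TPO promoter activity; plate controls were median of neutral control wells for no effect and mitoxantrone controls for full effect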
INS-1E GSIS act – GLuc luminescence reporter in INS-1E cells, primary screen for activators of glucose-dependent secretion of insulin; INS-1E GLuc reporter insulin secretion, 2-3 h; activation, % at 16.6 µM; actives 0.61% (n = 370,000);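 active means lowest replicate activation of at least 40%, so every replicate reaches that level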;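 further: 0% = median of neutral control wells and 100% = median of IBMX positive control wells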
PGC1a acetyl inh – inhibitors of PGC1a acetylation signal, primary screen, cell-based, U2OS, AlphaScreen, inhibitor mode | AlphaScreen anti-acetyl-lysine; with virally co-expressed GCN5 acetyltransferase | inhibition, % at 15.6 µM | actives 0.17% (n = 350,000);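 active means every replicate shows inhibition of at least 40%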;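 further: 0% = neutral control wells and 100% = positive control wells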
Numbers without * were called inactive; ? = inconclusive; · = no result given.

SMILES | EWS-Fli inh | XiGFP reactiv | MLL AF4-AF9 inh | PAX8 reporter | INS-1E GSIS act | PGC1a acetyl inh
C[C@@H]1CN([C@H](C)CO)C(=O)c2cc(N(C)C)ccc2O[C@@H](C)CCCCO[C@H]1CN(C)Cc1ccc(C(F)(F)F)cc1 | ? | -0.5 | 32.8* | 3.0 | -7.3 | 12.4
CO[C@H]1CN(C)C(=O)c2ccc(NC(=O)C3CC3)cc2OC[C@H](C)N(Cc2nccs2)C[C@@H]1C | -1.6 | -0.6 | 0.0 | 1.3 | -0.3 | ·
COc1ccc(CN(C)C[C@@H]2OCCCC[C@@H](C)Oc3ccc(NC(=O)Nc4ccc(C(F)(F)F)cc4)cc3C(=O)N([C@H](C)CO)C[C@@H]2C)cc1 | -8.1 | 0.1 | 0.9 | -6.3 | 5.4 | 15.0
CNC[C@H]1Oc2ccc(NC(=O)Cc3ccccc3)cc2C(=O)N([C@H](C)CO)C[C@H]1C | 5.5 | -1.3 | -0.9 | 6.8 | 1.1 | 6.7
C[C@@H]1CCCCO[C@@H](CN(C)Cc2ccc(C(F)(F)F)cc2)[C@@H](C)CN([C@@H](C)CO)C(=O)c2cc(NC(=O)Nc3ccc(F)cc3)ccc2O1 | 2.5 | 0.0 | 1.1 | 55.1 | -13.0 | 8.5
CN(C)c1ccnc2sc(C(N)=O)c(N)c12 | · | · | · | · | 17.6 | 47.8*
C[C@H](CO)N1C[C@H](C)[C@@H](CN(C)Cc2ccc(-c3ccccc3)cc2)Oc2ccc(N(C)C)cc2C1=O | 4.0 | 0.0 | 29.3* | -4.6 | -9.7 | -4.1
CSc1nc(N2CCOCC2)c2sccc2n1 | -4.2 | 0.0 | -5.2 | 7.3 | 76.0* | 2.8
CC(C)(C)c1cc(OC(=O)C2CCCC2)ccc1O | 17.3 | 0.2 | -0.8 | 2.1 | 39.8 | 6.6
Cn1nnnc1Sc1ncnc2scc(-c3ccc[nH]3)c12 | -16.2 | 0.8 | 3.0 | 99.1* | -14.9 | -90.7
CCC(=O)NC(c1ccc(Cl)cc1Cl)c1ccc2cccnc2c1O (centres undefined) | 28.0 | 0.0 | -11.3 | 66.1* | -18.8 | 16.4
O=C(C[n+]1cccc2ccccc21)c1ccc(NC(=O)c2ccccc2)cc1 | 5.7 | 0.1 | 0.9 | 32.1 | 1.4 | ·
C[C@@H]1CCCCO[C@@H](CN(C)CC2CC2)[C@H](C)CN([C@@H](C)CO)C(=O)c2cc(NC(=O)CCCN(C)C)ccc2O1 | -8.2 | 0.9 | 18.3 | -41.1 | 14.8 | -3.2
CN(C)CC/C=C1/c2cc(F)ccc2Sc2ccc(Cl)cc21 | 7.3 | 0.2 | 37.2* | 8.7 | -22.7 | -11.3
O=C(C[C@H]1C=C[C@H](NC(=O)C2CC2)[C@@H](CO)O1)Nc1ccccc1 | 0.2 | 0.2 | 0.2 | -3.1 | 11.4 | 6.8
C[C@H]1CN([C@@H](C)CO)C(=O)Cc2cc(NC(=O)NC3CCCCC3)ccc2O[C@@H]1CN(C)S(C)(=O)=O | 7.9 | 0.0 | -0.7 | 12.6 | 11.1 | -2.8
Cc1cc(C)c2nc(C)cc(N/N=C/c3ccc(O)cc3)c2c1 | 67.0* | 1.6 | 25.8* | 94.1* | 28.2 | ·
C[C@H](O)C#Cc1cnc2c(c1)C(=O)N([C@H](C)CO)C[C@H](C)[C@H](CN(C)C(=O)Cc1ccccn1)O2 | -6.4 | -1.1 | -5.7 | · | 19.1 | 3.9
COc1ccc(S(=O)(=O)Nc2ccc3c(c2)CC(=O)N([C@@H](C)CO)C[C@H](C)[C@H](CN(C)S(=O)(=O)c2ccc(C)cc2)O3)cc1 | -16.1 | 0.3 | -1.5 | 71.9* | -13.3 | 4.1
O=C(c1cc(-c2ccccc2)nc2ccccc12)N1CCCC1 | -5.0 | -0.1 | -2.3 | -1.0 | 44.4* | -0.2
Cc1noc(C)c1NC(=O)N(C)C[C@@H]1OCCCC[C@H](C)Oc2ccc(NC(=O)c3ccccc3)cc2C(=O)N([C@H](C)CO)C[C@@H]1C | -2.3 | 0.5 | -0.5 | 1.6 | 1.9 | 9.3
CC(C)C#Cc1ccc2c(c1)O[C@H](CN(C)C(=O)c1cccnc1)[C@H](C)CN([C@H](C)CO)S2(=O)=O | 0.2 | -0.8 | 3.0 | · | 3.3 | -11.1
Cc1ccc(-c2ccc([C@H]3[C@@H](CO)N4CCCCN(S(=O)(=O)c5cccc(C)c5)C[C@H]34)cc2)cc1 | 1.3 | · | -3.2 | 72.7* | · | -16.0
C[C@@H]1CCCCO[C@@H](CN(C)Cc2ccc(Cl)c(Cl)c2)[C@H](C)CN([C@@H](C)CO)C(=O)c2cc(NC(=O)Nc3ccc(C(F)(F)F)cc3)ccc2O1 | -8.1 | -1.3 | -1.1 | 91.0* | 30.0 | -7.7
Cc1cc(-c2ccccc2)n(-c2cc(N/N=C/c3ccccc3O)ncn2)n1 | · | 0.0 | 0.9 | 71.1* | 26.7 | 38.4
COc1cccc(CN2CC(C(=O)N(C)Cc3nc4ccc(F)cc4[nH]3)CCC2=O)c1 (centres undefined) | -2.2 | 0.1 | -6.4 | -16.0 | -9.0 | ·
CC(=O)OCCCNc1cc(Sc2nc3ccccc3s2)c2nonc2c1[N+](=O)[O-] | · | · | · | · | · | 5.2
Cc1ccc(S(=O)(=O)N[C@@H]2CC[C@@H](CCn3cc(C(C)C)nn3)O[C@@H]2CO)cc1 | 1.4 | -0.6 | -1.1 | -6.6 | -7.4 | 2.4
